Active and inactive are the calls of the source. The rule behind the calls is not given here.
How the values were obtained:
[1] = Toxicity in Swiss albino mouse assessed as haemoglobin level at 5 mg/kg, po administered for 7 days (reference value: 15.66 +/- 0.80 g/dl); format: organism-based; settings: in vivo, 168 h, time 7 day
[2] = Toxicity in Swiss albino mouse assessed as change in relative spleen weight at 5 to 1000 mg/kg, po administered for 7 days; format: organism-based; settings: in vivo, 168 h, dose 5-1000 mg/kg, time 7 day
[3] = Hepatotoxicity in Swiss albino mouse assessed as SGOT level at 1000 mg/kg, po administered for 7 days (reference value: 31.51 +/- 6.31 U/L); format: toxicity, organism-based; settings: in vivo, 168 h, time 7 day
In short: (§1)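 Single acute oral dose (5, 50, 300 or 1000 mg/kg) given to Swiss albino mice, n = 6, with 7-day observation. At the end, haematological and serum biochemical parameters were measured. Compared with untreated controls; mean ± SE, ANOVA, p < 0.05.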

[4] = Toxicity in Swiss albino mouse assessed as change in body weight at 5 mg/kg, po administered for 7 days (reference value: 29.35 +/- 0.57 g); format: organism-based; settings: in vivo, 168 h, time 7 day
[5] = Toxicity in Swiss albino mouse assessed as change in absolute lungs weight at 5 to 1000 mg/kg, po administered for 7 days; format: organism-based; settings: in vivo, 168 h, dose 5-1000 mg/kg, time 7 day
[6] = Hepatotoxicity in Swiss albino mouse assessed as SGPT level at 50 mg/kg, po administered for 7 days (reference value: 17.01 +/- 2.33 U/L); format: toxicity, organism-based; settings: in vivo, 168 h, time 7 day; in short: as §1
MDA-MB-231 = test: Cytotoxicity against human MDA-MB-231 cells incubated for 72 hrs by Sulphorhodamine assay; format: functional, cell-based; settings: MDA-MB-231, 72 h
Tubulin (Homo sapiens) = Tubulin (Homo sapiens) (UniProt P68371+Q9H4B7+P0DPH7+P68366+Q13509+Q71U36+P04350+Q3ZCM7+P07437+P68363+Q9BQE3+Q6PEY2+Q13885+Q9BVA1+Q9BUF5); test: Induction of microtubule stabilization (unknown origin) at 0.2 to 5 uM; format: protein-complex assay; settings: dose 0.2-5 µM
[7] = Toxicity in Swiss albino mouse assessed as change in relative heart weight at 5 to 1000 mg/kg, po administered for 7 days; format: organism-based; settings: in vivo, 168 h, dose 5-1000 mg/kg, time 7 day
[8] = Toxicity in Swiss albino mouse assessed as change in body weight at 300 mg/kg, po administered for 7 days (reference value: 29.35 +/- 0.57 g); format: organism-based; settings: in vivo, 168 h, time 7 day
[9] = Antiinflammatory activity in mouse peritoneal macrophage assessed as reduction in LPS-induced TNFalpha production at 1 ug/ml; format: functional; settings: dose 1 µg/ml
[10] = Toxicity in Swiss albino mouse assessed as haemoglobin level at 300 mg/kg, po administered for 7 days (reference value: 15.66 +/- 0.80 g/dl); format: organism-based; settings: in vivo, 168 h, time 7 day
[11] = Toxicity in Swiss albino mouse assessed as WBC level at 300 mg/kg, po administered for 7 days (reference value: 5.29 +/- 0.51 10^3/mm3); format: organism-based; settings: in vivo, 168 h, time 7 day
[12] = Cytotoxicity against african green monkey Vero cells incubated for 72 hrs by Sulphorhodamine assay; format: toxicity, cell-based; settings: African green monkey (Chlorocebus sabaeus)
[13] = Renal toxicity in Swiss albino mouse assessed as creatinine level at 1000 mg/kg, po administered for 7 days (reference value: 0.76 +/- 0.06 mg/dl); format: organism-based; settings: in vivo, 168 h, time 7 day; in short: as §1
[14] = Toxicity in Swiss albino mouse assessed as change in absolute kidney weight at 5 to 1000 mg/kg, po administered for 7 days; format: organism-based; settings: in vivo, 168 h, dose 5-1000 mg/kg, time 7 day
[15] = Toxicity in Swiss albino mouse assessed as triglyceride level at 50 mg/kg, po administered for 7 days (reference value: 136.88 +/- 3.12 mg/dl); format: organism-based; settings: in vivo, 168 h, time 7 day
[16] = Antiinflammatory activity in mouse peritoneal macrophage assessed as inhibition of LPS-induced IL6 production at 1 ug/ml relative to control; format: functional; parameters: scale not given: the % may be the effect or the level left; settings: dose 1 µg/ml
[17] = Hepatotoxicity in Swiss albino mouse assessed as serum protein level at 1000 mg/kg, po administered for 7 days (reference value: 5.73 +/- 0.21 mg/ml); format: toxicity, organism-based; settings: in vivo, 168 h, time 7 day; in short: as §1
[18] = Renal toxicity in Swiss albino mouse assessed as creatinine level at 5 mg/kg, po administered for 7 days (reference value: 0.76 +/- 0.06 mg/dl); format: organism-based; settings: in vivo, 168 h, time 7 day; in short: as §1
[19] = Toxicity in Swiss albino mouse assessed as RBC level at 50 mg/kg, po administered for 7 days (reference value: 7.13 +/- 0.40 million/mm3); format: organism-based, Erythrocyte; settings: in vivo, 168 h, time 7 day; in short: as §1
[20] = Hepatotoxicity in Swiss albino mouse assessed as albumin level at 5 mg/kg, po administered for 7 days (reference value: 4.12 +/- 0.17 g/dl); format: toxicity, organism-based; settings: in vivo, 168 h, time 7 day; in short: as §1
[21] = Hepatotoxicity in Swiss albino mouse assessed as serum protein level at 300 mg/kg, po administered for 7 days (reference value: 5.73 +/- 0.21 mg/ml); format: toxicity, organism-based; settings: in vivo, 168 h, time 7 day; in short: as §1
[22] = Toxicity in Swiss albino mouse assessed as change in body weight at 1000 mg/kg, po administered for 7 days (reference value: 29.35 +/- 0.57 g); format: organism-based; settings: in vivo, 168 h, time 7 day
Homo sapiens = species: Homo sapiens; test: Selectivity ratio, ratio of inhibition of HDAC in human HeLa nuclear extract assessed as residual activity to inhibition of human recombinant HDAC6 assessed as residual activity
In short: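 Compounds at 20 μM tested by fluorometric assay on HeLa nuclear extract (class I/II HDACs) and on human recombinant HDAC6. Residual activity is expressed relative to untreated control. Selectivity is the ratio of PanHDAC to HDAC6 residual activity: ≥7 high, 2.5–6.9 moderate, <2.5 low.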

[23] = Selectivity index, ratio of IC50 for african green monkey Vero cells to IC50 for human K562 cells; format: toxicity; settings: Vero cells versus K562 cells, read-out: Ratio IC50
[24] = Antiinflammatory activity in mouse peritoneal macrophage assessed as reduction in LPS-induced IL6 production at 1 ug/ml; format: functional; settings: dose 1 µg/ml
[25] = Toxicity in Swiss albino mouse assessed as behavioural changes at 5 to 1000 mg/kg, po administered for 7 days; format: organism-based; settings: in vivo, 168 h, dose 5-1000 mg/kg, time 7 day
[26] = Hepatotoxicity in Swiss albino mouse assessed as alkaline phosphatase level at 5 mg/kg, po administered for 7 days (reference value: 260.10 +/- 26.76 U/L); format: toxicity, organism-based; settings: in vivo, 168 h, time 7 day; in short: as §1
[27] = Toxicity in Swiss albino mouse assessed as change in absolute brain weight at 5 to 1000 mg/kg, po administered for 7 days; format: organism-based; settings: in vivo, 168 h, dose 5-1000 mg/kg, time 7 day
[28] = Toxicity in Swiss albino mouse assessed as WBC level at 1000 mg/kg, po administered for 7 days (reference value: 5.29 +/- 0.51 10^3/mm3); format: organism-based; settings: in vivo, 168 h, time 7 day; in short: as §1
[29] = Toxicity in Swiss albino mouse assessed as triglyceride level at 1000 mg/kg, po administered for 7 days (reference value: 136.88 +/- 3.12 mg/dl); format: organism-based; settings: in vivo, 168 h, time 7 day
[30] = Toxicity in Swiss albino mouse assessed as change in relative brain weight at 5 to 1000 mg/kg, po administered for 7 days; format: organism-based; settings: in vivo, 168 h, dose 5-1000 mg/kg, time 7 day
[31] = Toxicity in Swiss albino mouse assessed as change in absolute liver weight at 5 to 1000 mg/kg, po administered for 7 days; format: organism-based; settings: in vivo, 168 h, dose 5-1000 mg/kg, time 7 day
[32] = Hepatotoxicity in Swiss albino mouse assessed as SGOT level at 5 mg/kg, po administered for 7 days (reference value: 31.51 +/- 6.31 U/L); format: toxicity, organism-based; settings: in vivo, 168 h, time 7 day; in short: as §1

COc1cc(C2/C(=C/c3ccc(/C=C/C(=O)NO)cc3)C(=O)c3cc(OC)c(OC)c(OC)c32)cc(OC)c1OC (stereo not given)
Activity [1]: 17.63 g/dL
Activity [2]: Non-Toxic
Activity [3]: 33.4 U/L
Activity [4]: 28.17 g
Activity [5]: Non-Toxic
Activity [6]: 19.56 U/L
IC50 (MDA-MB-231): 0.36 µM
Activity (Tubulin (Homo sapiens)): Active
Activity [7]: Non-Toxic
Activity [8]: 30.22 g
Activity [9]: 1019.21 pg/mL
Activity [10]: 16.77 g/dL
Activity [11]: 5.75 10^3/mm3
IC50 at 72 h [12]: 100 µM
Activity [13]: 0.74 mg/dL
Activity [14]: Non-Toxic
Activity [15]: 129.78 mg/dL
Activity [16]: 13.14%
Activity [17]: 5.87 mg/mL
Activity [18]: 0.58 mg/dL
Activity [19]: 8.82 million/mm3
Activity [20]: 4.34 g/dL
Activity [21]: 5.45 mg/mL
Activity [22]: 27.43 g
Ratio (Homo sapiens): < 0.5
selectivity ratio [23]: 30.7
Activity [24]: 2617.2 pg/mL
Activity [25]: Non-Toxic
Activity [26]: 221.34 U/L
Activity [27]: Non-Toxic
Activity [28]: 4.73 10^3/mm3
Activity [29]: 130.21 mg/dL
Activity [30]: Non-Toxic
Activity [31]: Non-Toxic
Activity [32]: 28.87 U/L

From ChEMBL document CHEMBL5257120 (Bioorg Med Chem, 2023)
